Measurements taken from ChEMBL document CHEMBL5058577, “EUbOPEN Chemogenomics Library 2 (Multiplex)” (2022).

Tested on: Fibroblast
Assay: Multiplex assay against human fibroblast
Assay type: toxicity, cell-based
Summary of the method: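 With compound added, live cells were imaged on a CQ1 microscope at 37°C and 5% CO2; staining with Hoechst33342, BioTracker Green Microtubule Cytoskeleton Dye, MitoTracker Red and Annexin V Alexa Fluor 680 had been done at seeding. The CellPathfinder machine-learning gating scheme split cells into Hoechst high-intensity objects or normal cells, normal cells into healthy, pyknosed or fragmented nuclei, and pyknosed cells into mitotic or apoptotic. The tubulin, mitochondrial-mass and membrane-permeability phenotypes are per cents of healthy-nucleus cells.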

[1] = 12 h, 1 µM, compound concentration 1 uM, replicate 1
[2] = 12 h, 1 µM, compound concentration 1 uM, replicate 2
[3] = 12 h, 10 µM, compound concentration 10 uM, replicate 1
[4] = 12 h, 10 µM, compound concentration 10 uM, replicate 2
[5] = 24 h, 1 µM, compound concentration 1 uM, replicate 1
[6] = 24 h, 1 µM, compound concentration 1 uM, replicate 2
[7] = 24 h, 10 µM, compound concentration 10 uM, replicate 1
[8] = 24 h, 10 µM, compound concentration 10 uM, replicate 2
[9] = 48 h, 1 µM, compound concentration 1 uM, replicate 1
[10] = 48 h, 1 µM, compound concentration 1 uM, replicate 2
[11] = 48 h, 10 µM, compound concentration 10 uM, replicate 1
[12] = 48 h, 10 µM, compound concentration 10 uM, replicate 2

Structure (SMILES): CC[C@H]1OC(=O)[C@H](C)[C@@H](O[C@H]2C[C@@](C)(OC)[C@@H](O)[C@H](C)O2)[C@H](C)[C@@H](O[C@@H]2O[C@H](C)C[C@H](N(C)C)[C@H]2O)[C@@]2(C)CC(C)=C(O2)[C@H](C)[C@@H](O)[C@]1(C)O
- Population Apoptotic (%) [1]: 37%
- Population Fragmented Nuclei (%) [1]: 13%
- Population Healthy Nuclei (%) [1]: 72%
- Population Hoechst High Intensity Objects (%) [1]: 2%
- Population Membrane Permeable-Phenotype (%) [1]: 0%
- Population Mitochondria Different-Phenotype (%) [1]: 8%
- Population Mitotic Cells (%) [1]: 62%
- Population Normal (%) [1]: 97%
- Population Pyknosed Nuclei (%) [1]: 13%
- Population Tubulin-Different-Phenotype (%) [1]: 40%
- Total Cell Count [1]: 176
- Population Apoptotic (%) [2]: 46%
- Population Fragmented Nuclei (%) [2]: 23%
- Population Healthy Nuclei (%) [2]: 57%
- Population Hoechst High Intensity Objects (%) [2]: 3%
- Population Membrane Permeable-Phenotype (%) [2]: 9%
- Population Mitochondria Different-Phenotype (%) [2]: 6%
- Population Mitotic Cells (%) [2]: 53%
- Population Normal (%) [2]: 96%
- Population Pyknosed Nuclei (%) [2]: 18%
- Population Tubulin-Different-Phenotype (%) [2]: 53%
- Total Cell Count [2]: 170
- Population Apoptotic (%) [3]: 48%
- Population Fragmented Nuclei (%) [3]: 24%
- Population Healthy Nuclei (%) [3]: 63%
- Population Hoechst High Intensity Objects (%) [3]: 3%
- Population Membrane Permeable-Phenotype (%) [3]: 0%
- Population Mitochondria Different-Phenotype (%) [3]: 25%
- Population Mitotic Cells (%) [3]: 52%
- Population Normal (%) [3]: 96%
- Population Pyknosed Nuclei (%) [3]: 12%
- Population Tubulin-Different-Phenotype (%) [3]: 86%
- Total Cell Count [3]: 205
- Population Apoptotic (%) [4]: 40%
- Population Fragmented Nuclei (%) [4]: 41%
- Population Healthy Nuclei (%) [4]: 33%
- Population Hoechst High Intensity Objects (%) [4]: 4%
- Population Membrane Permeable-Phenotype (%) [4]: 14%
- Population Mitochondria Different-Phenotype (%) [4]: 11%
- Population Mitotic Cells (%) [4]: 59%
- Population Normal (%) [4]: 95%
- Population Pyknosed Nuclei (%) [4]: 25%
- Population Tubulin-Different-Phenotype (%) [4]: 73%
- Total Cell Count [4]: 133
- Population Apoptotic (%) [5]: 52%
- Population Fragmented Nuclei (%) [5]: 18%
- Population Healthy Nuclei (%) [5]: 69%
- Population Hoechst High Intensity Objects (%) [5]: 4%
- Population Membrane Permeable-Phenotype (%) [5]: 0%
- Population Mitochondria Different-Phenotype (%) [5]: 7%
- Population Mitotic Cells (%) [5]: 47%
- Population Normal (%) [5]: 95%
- Population Pyknosed Nuclei (%) [5]: 12%
- Population Tubulin-Different-Phenotype (%) [5]: 45%
- Total Cell Count [5]: 173
- Population Apoptotic (%) [6]: 46%
- Population Fragmented Nuclei (%) [6]: 29%
- Population Healthy Nuclei (%) [6]: 52%
- Population Hoechst High Intensity Objects (%) [6]: 3%
- Population Membrane Permeable-Phenotype (%) [6]: 7%
- Population Mitochondria Different-Phenotype (%) [6]: 5%
- Population Mitotic Cells (%) [6]: 53%
- Population Normal (%) [6]: 96%
- Population Pyknosed Nuclei (%) [6]: 17%
- Population Tubulin-Different-Phenotype (%) [6]: 36%
- Total Cell Count [6]: 176
- Population Apoptotic (%) [7]: 52%
- Population Fragmented Nuclei (%) [7]: 22%
- Population Healthy Nuclei (%) [7]: 69%
- Population Hoechst High Intensity Objects (%) [7]: 2%
- Population Membrane Permeable-Phenotype (%) [7]: 0%
- Population Mitochondria Different-Phenotype (%) [7]: 37%
- Population Mitotic Cells (%) [7]: 47%
- Population Normal (%) [7]: 97%
- Population Pyknosed Nuclei (%) [7]: 8%
- Population Tubulin-Different-Phenotype (%) [7]: 89%
- Total Cell Count [7]: 199
- Population Apoptotic (%) [8]: 46%
- Population Fragmented Nuclei (%) [8]: 40%
- Population Healthy Nuclei (%) [8]: 39%
- Population Hoechst High Intensity Objects (%) [8]: 1%
- Population Membrane Permeable-Phenotype (%) [8]: 8%
- Population Mitochondria Different-Phenotype (%) [8]: 12%
- Population Mitotic Cells (%) [8]: 53%
- Population Normal (%) [8]: 98%
- Population Pyknosed Nuclei (%) [8]: 20%
- Population Tubulin-Different-Phenotype (%) [8]: 81%
- Total Cell Count [8]: 127
- Population Apoptotic (%) [9]: 55%
- Population Fragmented Nuclei (%) [9]: 17%
- Population Healthy Nuclei (%) [9]: 71%
- Population Hoechst High Intensity Objects (%) [9]: 3%
- Population Membrane Permeable-Phenotype (%) [9]: 0%
- Population Mitochondria Different-Phenotype (%) [9]: 9%
- Population Mitotic Cells (%) [9]: 44%
- Population Normal (%) [9]: 96%
- Population Pyknosed Nuclei (%) [9]: 11%
- Population Tubulin-Different-Phenotype (%) [9]: 57%
- Total Cell Count [9]: 168
- Population Apoptotic (%) [10]: 56%
- Population Fragmented Nuclei (%) [10]: 32%
- Population Healthy Nuclei (%) [10]: 54%
- Population Hoechst High Intensity Objects (%) [10]: 2%
- Population Membrane Permeable-Phenotype (%) [10]: 7%
- Population Mitochondria Different-Phenotype (%) [10]: 5%
- Population Mitotic Cells (%) [10]: 43%
- Population Normal (%) [10]: 97%
- Population Pyknosed Nuclei (%) [10]: 13%
- Population Tubulin-Different-Phenotype (%) [10]: 56%
- Total Cell Count [10]: 173
- Population Apoptotic (%) [11]: 84%
- Population Fragmented Nuclei (%) [11]: 24%
- Population Healthy Nuclei (%) [11]: 68%
- Population Hoechst High Intensity Objects (%) [11]: 8%
- Population Membrane Permeable-Phenotype (%) [11]: 0%
- Population Mitochondria Different-Phenotype (%) [11]: 40%
- Population Mitotic Cells (%) [11]: 15%
- Population Normal (%) [11]: 91%
- Population Pyknosed Nuclei (%) [11]: 6%
- Population Tubulin-Different-Phenotype (%) [11]: 91%
- Total Cell Count [11]: 216
- Population Apoptotic (%) [12]: 58%
- Population Fragmented Nuclei (%) [12]: 43%
- Population Healthy Nuclei (%) [12]: 47%
- Population Hoechst High Intensity Objects (%) [12]: 7%
- Population Membrane Permeable-Phenotype (%) [12]: 6%
- Population Mitochondria Different-Phenotype (%) [12]: 8%
- Population Mitotic Cells (%) [12]: 41%
- Population Normal (%) [12]: 92%
- Population Pyknosed Nuclei (%) [12]: 9%
- Population Tubulin-Different-Phenotype (%) [12]: 78%
- Total Cell Count [12]: 139
